Only some compounds are listed: those with a hit (about 3.1% of all), similar ones and a draw of the others.
Cneo AK release: causes C. neoformans cell lysis; adenylate kinase release luminescence, 4 h; normalised: neutral wells 0, clomiphene wells 100; lysis activity, % at 15 µM; actives 0.2% (n = 360,000); AID 651654;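 active = mean lysis activity across replicates of at least 80%, whatever share of replicates individually reach that level; inactive = mean lysis activity below 80%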
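Assay system: C. neoformans cells. Amount: yeast cell density of 5 × 10^6 cells/mL. Technique: AK luminescence. Buffer or medium: YPD. Times: static 4 h at 37 °C with compound, 1 h detection. Dosing: single-point compound dose. Read-out: lysis from increased AK signal.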
HIV Env fusion: blocks HIV Env-driven cell-cell fusion; HeLa-JRFL Env/CEM21 cell fusion, luciferase; inhibition, % at 12.3 µM; actives 1.1% (n = 360,000);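 active = mean replicate inhibition score of at least 50 and every replicate individually at or above 50; inconclusive = only one of the two criteria met; inactive = mean below 50 and not all replicates reaching 50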;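 also: 0% = plate neutral controls and 100% = maraviroc near 300 nM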
CFTR F508del cor: correctors of CFTR F508del function in bronchial epithelial cells; activity (quench increase), % at 7.58 µM; CFBE cells, YFP halide quenching; stimulated with forskolin plus potentiator P3; % fluorescence drop versus neutral controls; actives 0.36% (n = 350,000);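 active = mean added fluorescence quench of at least 8% versus neutral control, with both replicates also reaching 8%; inconclusive = only one of the mean or replicate conditions met; inactive = mean below 8% and not both replicates reaching 8%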;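 also: cells transiently co-express mutant CFTR-F508del with the halide-sensitive YFP; corrector assay measuring rescue of mutant channel to the surface after 24 h compound exposure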
rRNA inh HTS: inhibitors of bacterial rRNA selective over humanized ribosomes | actives 1.6% (n = 350,000) | E. coli WT GFP vs humanized-ribosome RFP mutants, fluorescence, 24 h; stronger effect = lower value; DMSO median 0, no signal -100 | GFP signal change (wild-type ribosome), % (no concentration beside the values);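 active = significant combined selectivity score with lowered wild-type GFP, culture density cut under 30%, mutant RFP and density less affected; inactive = any of these conditions unmet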
miR-122 sensor: blocks miR-122 activity in Huh7 sensor cells; activation (reporter increase), % at 12.5 µM; Huh7 miR-122 Renilla luciferase sensor, 48 h; neutral wells = 0, positive control = 100; actives 0.3% (n = 340,000);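 active = mean replicate activation score at least 90 and every replicate individually at or above 90; inconclusive = only one of the two criteria met; inactive = neither criterion met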;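 also: higher luciferase means less miR-122 activity so hits act as miR-122 inhibitors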
INS-1E GSIS act: primary screen for activators of insulin secretion dependent on glucose, INS-1E cells, GLuc reporter luminescence. AID 743287. INS-1E GLuc reporter insulin secretion, 2-3 h. activation, % at 16.6 µM. actives 0.61% (n = 370,000);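 active = lowest replicate activation of at least 40%, so every replicate reaches that level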;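 also: 0% = median of neutral control wells and 100% = median of IBMX positive control wells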
Starred values were filed as active, the others as inactive; ? = inconclusive; · = no result given; ! = not active in a repeat; [ ] = remark or other dose.

SMILES | Cneo AK release | HIV Env fusion | CFTR F508del cor | rRNA inh HTS | miR-122 sensor | INS-1E GSIS act
COc1ccc(CCC(=O)N2CCN(S(=O)(=O)c3ccc4ccccc4c3)CC2)cc1 | · | · | · | · | -0.8 | ·
Cc1cccc(C)c1OCC(O)CN1CCN(c2ccccn2)CC1 (stereo not given) | · | 6.1 | 0.9 | -8.1 | -3.0 | 20.9
Cc1cc(C)cc(Oc2cc(NC(=O)c3cn(C)nc3C)cc([N+](=O)[O-])c2)c1 | -3.4 | 59.4* | · | · | -1.3 | ·
Cc1c(C(=O)NCCSCc2ccc(F)cc2)cnn1-c1ccc(Cl)cc1 | 0.8 | 13.5 | -0.4 | -38.0* | -10.8 | -2.0
Cc1cc(C)cc(NC(=O)CCCN2C(=O)C(c3ccccc3)Oc3cccnc32)c1 (stereo not given) | 1.8 | 34.3 | 1.6 | -0.5 | 1.5 | -0.3
CCCCCCCCN1C(=O)[C@@H](CC(=O)N2CCN(C(=O)c3ccco3)CC2)C[C@@]2(C(=O)OC)C1=C[C@H](C1CCCC1)O[C@@H]2C | · | 10.2 | -0.6 | 8.9 | · | 54.1*
N#C/C(=C\c1ccccn1)c1nc2ccccc2s1 | -2.2 | -11.9 | 40.9* | -19.8 | 5.6 | 7.0
CC(C)NC(=O)Nc1ccc2c(c1)C(=O)N([C@@H](C)CO)C[C@@H](C)[C@@H](CN(C)C(=O)c1ccncc1)OCCCC[C@@H](C)O2 | 111.1* | 17.3[16.7 µM] | 0.4 | -4.1 | 6.5[16.7 µM] | 7.0
Cc1cc(NC(=O)CCNS(=O)(=O)c2cc(Br)cnc2N)ccc1Br | 1.0 | 58.9* | · | · | 15.3 | ·
N=c1nc2n(cc1F)C1OC(CO)C(O)C1O2 (stereo not given) | · | 68.9* | 2.0 | 11.7 | -0.9 | 6.0
O=C(COc1ccc(S(=O)(=O)NC2CCCCC2)cc1)Nc1ccc2c(c1)OCCO2 | -2.4 | 7.2 | 1.6 | -2.1 | 101.2* | -16.0
CCc1c(C(=O)Nc2cc(C)cc(C)c2)[nH]c(C)c1C(C)=O | · | -47.5 | · | · | 120.9* | ·
CCN(CC)c1ccc(C2=NNC(=O)CC2C)cc1[N+](=O)[O-] (stereo not given) | 1.5 | 87.5* | · | · | -5.1 | 36.6
CCCn1c(Nc2nc3ccccc3n2C)nc2ccccc21 | -1.7 | 140.2* | · | · | -10.3 | ·
COc1ccc(NC(=O)C(CC(=O)O)Cc2ccccc2)cc1 (stereo not given) | 0.2 | -2.9 | · | · | -8.3 | ·
CN(C)CC#Cc1ccc([C@H]2[C@@H](CO)N3CCCCN(C(=O)Nc4ccc(F)cc4)C[C@@H]23)cc1 | -0.3 | · | 2.0 | -0.2 | 12.2[16.7 µM] | 2.4
Cc1ccc(Cl)cc1N1CCN(Cc2cc(=O)n3ccsc3n2)CC1 | · | 3.2 | 3.9 | -28.6* | · | 13.5
C[C@@H]1CN([C@H](C)CO)S(=O)(=O)c2ccc(-c3cccc(C#N)c3)cc2O[C@@H]1CN(C)C(=O)c1ccncc1 | 2.6 | 6.8[16.7 µM] | 0.6 | -0.1 | -17.5[16.7 µM] | 10.1
COc1cccc(C#Cc2ccc3c(c2)[C@H]2[C@H](CCN2S(=O)(=O)c2cccc(OC)c2)[C@H](CO)N3)c1 | · | · | 2.3 | 5.6 | · | -19.8
Cc1ccccc1OCC(O)Cn1c(NCc2ccco2)nc2c1c(=O)n(C)c(=O)n2C (stereo not given) | -0.3 | · | -1.1 | -26.1* | · | -4.5
O=C1CC(NS(=O)(=O)c2cccs2)CN1c1ccccc1 (stereo not given) | -1.6 | -6.2 | -4.5 | 9.3 | 1.5 | 1.4
COC(=O)C1C(=O)NC(SC)=C(C#N)C1c1ccccc1 (stereo not given) | 1.0 | · | · | · | -0.9 | 40.0*
C=CCn1c(-c2cc3c(s2)CCC(CC)C3)n[nH]c1=S (stereo not given) | · | -8.1 | -1.8 | -38.1* | · | 14.0
N#C[C@@H]1[C@@H](c2ccc(/C=C/c3ccccc3)cc2)[C@@H](CO)N1C(=O)C1CCC1 | -3.0 | -10.4[16.7 µM] | -0.4 | 0.6 | · | 2.3
COc1ccc(S(=O)(=O)Nc2ccc3c(c2)C(=O)N([C@H](C)CO)C[C@@H](C)[C@H](CN(C)C(=O)NC(C)C)OCCCC[C@@H](C)O3)cc1 | -7.5 | -28.9[16.7 µM] | -1.9 | 0.1 | -1.3[16.7 µM] | -7.5
SMILES | Cneo AK release | HIV Env fusion | CFTR F508del cor | rRNA inh HTS | miR-122 sensor | INS-1E GSIS act
COc1ccc(-c2nc(-c3cccnc3)no2)cc1OC | -1.2 | -29.1 | 0.2 | 4.6 | · | 57.7*
Cc1ccc(C(=O)COC(=O)C(C)N2C(=O)C3C4CCC(C4)C3C2=O)cc1 (stereo not given) | -0.7 | 24.8 | -0.4 | -15.8 | -1.3 | -5.3
CCOC(=O)c1c(C)c(C(=O)N2CCN(c3cccc(Cl)c3)CC2)c(C)n1C | -1.4 | 57.3* | · | · | -2.2 | -26.9
CCOc1ccc(C(=O)C2CCN(CC(=O)Nc3ccccc3N3CCOCC3)CC2)cc1 | 0.5 | 69.7* | · | · | -5.0 | ·
CCCC#Cc1ccc2c(c1)O[C@@H](CN(C)C(=O)CN(C)C)[C@@H](C)CN([C@@H](C)CO)S2(=O)=O | 7.6 | -7.8[16.7 µM] | -1.0 | -3.0 | -4.6[16.7 µM] | 15.3
CCOc1ccc(Cl)cc1S(=O)(=O)NCc1cccnc1 | · | 18.6 | · | · | · | ·
C=C(Cl)COc1ccc2c(CC)cc(=O)oc2c1 | -5.0 | · | -2.0 | -24.1* | 1.3 | 19.5
CCOc1ccc(C(C)=O)cc1COC(=O)c1ccccc1C(=O)N(C)Cc1ccccc1 | -3.3 | 98.2* | -1.4 | -24.6 | 41.4 | -54.9
CN1CCN(C(=O)CN2C(=O)NC(C)(c3ccc4ccccc4c3)C2=O)CC1 (stereo not given) | -1.7 | · | -1.7 | 9.6 | -10.0 | ·
COc1cccc(N=Nc2ccc3cccnc3c2O)c1 | 1.5 | -5.1 | 8.3* | 11.2 | 9.7 | 7.2
O=C1CCCN1c1ccc(S(=O)(=O)N2CCCCC2)cc1 | 1.0 | -5.9 | 1.7 | 8.1 | -2.0 | 42.4
CCC(=O)Nc1ccc2c(c1)C(=O)N(C)C[C@@H](OC)[C@@H](C)CN(CCc1ccccc1)[C@@H](C)CO2 | 4.3 | 13.3[16.7 µM] | 2.7 | 2.2 | -2.8[16.7 µM] | 13.2
COc1ccccc1NC(=O)N(C)C[C@H]1Oc2ncc(Br)cc2C(=O)N([C@@H](C)CO)C[C@@H]1C | 3.4 | -18.9[16.7 µM] | 1.5 | -1.7 | -8.7[16.7 µM] | 7.7
COc1ccc(NC(=O)C(CC(=O)O)Cc2ccc(Cl)cc2)cc1 (stereo not given) | 1.1 | -173.2 | 8.9* | 11.1 | · | 10.3
CCc1nc2ccccc2c(C(=O)OCC(=O)N2CC(C)OC(C)C2)c1C (stereo not given) | -0.6 | 64.4* | 1.5 | -4.1 | -1.4 | 31.6
Cc1noc(C)c1NC(=O)N(C)C[C@H]1Oc2c(NC(=O)C3CCCCC3)cccc2C(=O)N([C@H](C)CO)C[C@@H]1C | 0.8 | -28.2 | 0.4 | 2.5 | 10.2[16.7 µM] | 41.3*!
COC(=O)C1=CN(c2ccc(OC)cc2OC)C(N)=C(C#N)C1c1ccccc1F (stereo not given) | · | -172.3 | 9.8* | 2.3 | · | -11.3
C[C@H]1CN([C@@H](C)CO)C(=O)c2cc(NC(=O)Nc3ccc4c(c3)OCO4)ccc2O[C@H]1CN(C)Cc1ccncc1 | 1.2 | 13.0[16.7 µM] | 1.0 | 6.5 | -2.4[16.7 µM] | 7.0
COc1cc(C)ccc1OCC(=O)OCC(=O)c1[nH]c(C)c(C(C)=O)c1C | · | 10.0 | 0.5 | -0.4 | 2.8 | -0.6
